Several values for one entry are separate records, joined by “and”; a condition that tells them apart may be missing. Identical values can stand only once.
Test system: HEK-293T
Assay: Multiplex assay against HEK293T
Assay type: toxicity, cell-based
Details: human, number of replicates 2
Summary of the method: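 Four dyes were applied at seeding to live cells: Hoechst33342, BioTracker Green Microtubule Cytoskeleton Dye, MitoTracker Red and Annexin V Alexa Fluor 680. Imaging after compound addition used a CQ1 microscope at 37°C and 5% CO2. CellPathfinder machine-learning gating then sorted cells into Hoechst high-intensity objects or normal cells, normal cells into healthy, pyknosed or fragmented nuclei, and pyknosed cells into mitotic or apoptotic, with tubulin, mitochondrial-mass and membrane-permeability phenotypes given as per cents of healthy-nucleus cells.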

[1] = 12 h, 1 µM, compound concentration 1 uM
[2] = 12 h, 10 µM, compound concentration 10 uM
[3] = 24 h, 1 µM, compound concentration 1 uM
[4] = 24 h, 10 µM, compound concentration 10 uM
[5] = 48 h, 1 µM, compound concentration 1 uM
[6] = 48 h, 10 µM, compound concentration 10 uM

## CN1CCCN(C(=O)c2cccc(-c3ccc(/C=C4/C(=O)Nc5ccc(Cl)cc54)o3)c2)CC1
[1]
  Population Apoptotic (%): 58% and 72%
  Population Fragmented Nuclei (%): 4%
  Population Healthy Nuclei (%): 88% and 86%
  Population Hoechst High Intensity Objects (%): 6%
  Population Membrane Permeable-Phenotype (%): 3% and 2%
  Population Mitochondria Different-Phenotype (%): 8% and 12%
  Population Mitotic Cells (%): 41% and 27%
  Population Normal (%): 93%
  Population Pyknosed Nuclei (%): 6% and 9%
  Population Tubulin-Different-Phenotype (%): 60% and 45%
  Total Cell Count: 923 and 535
[2]
  Population Apoptotic (%): 67% and 62%
  Population Fragmented Nuclei (%): 2% and 1%
  Population Healthy Nuclei (%): 86% and 92%
  Population Hoechst High Intensity Objects (%): 5% and 6%
  Population Membrane Permeable-Phenotype (%): 7% and 4%
  Population Mitochondria Different-Phenotype (%): 38% and 32%
  Population Mitotic Cells (%): 32% and 37%
  Population Normal (%): 94% and 93%
  Population Pyknosed Nuclei (%): 11% and 6%
  Population Tubulin-Different-Phenotype (%): 94% and 96%
  Total Cell Count: 365 and 416
[3]
  Population Apoptotic (%): 57% and 72%
  Population Fragmented Nuclei (%): 7% and 6%
  Population Healthy Nuclei (%): 86% and 85%
  Population Hoechst High Intensity Objects (%): 9%
  Population Membrane Permeable-Phenotype (%): 2% and 1%
  Population Mitochondria Different-Phenotype (%): 1% and 3%
  Population Mitotic Cells (%): 42% and 27%
  Population Normal (%): 90%
  Population Pyknosed Nuclei (%): 6% and 8%
  Population Tubulin-Different-Phenotype (%): 18% and 20%
  Total Cell Count: 1009 and 610
[4]
  Population Apoptotic (%): 64% and 56%
  Population Fragmented Nuclei (%): 4% and 2%
  Population Healthy Nuclei (%): 79% and 90%
  Population Hoechst High Intensity Objects (%): 2% and 4%
  Population Membrane Permeable-Phenotype (%): 7% and 8%
  Population Mitochondria Different-Phenotype (%): 34% and 29%
  Population Mitotic Cells (%): 35% and 43%
  Population Normal (%): 97% and 95%
  Population Pyknosed Nuclei (%): 16% and 7%
  Population Tubulin-Different-Phenotype (%): 84% and 87%
  Total Cell Count: 402 and 421
[5]
  Population Apoptotic (%): 43% and 64%
  Population Fragmented Nuclei (%): 16% and 12%
  Population Healthy Nuclei (%): 81% and 84%
  Population Hoechst High Intensity Objects (%): 6% and 5%
  Population Membrane Permeable-Phenotype (%): 0%
  Population Mitochondria Different-Phenotype (%): 1% and 4%
  Population Mitotic Cells (%): 56% and 35%
  Population Normal (%): 93% and 94%
  Population Pyknosed Nuclei (%): 2%
  Population Tubulin-Different-Phenotype (%): 14% and 15%
  Total Cell Count: 1019 and 606
[6]
  Population Apoptotic (%): 60% and 55%
  Population Fragmented Nuclei (%): 6%
  Population Healthy Nuclei (%): 46% and 55%
  Population Hoechst High Intensity Objects (%): 7% and 3%
  Population Membrane Permeable-Phenotype (%): 3% and 2%
  Population Mitochondria Different-Phenotype (%): 50% and 38%
  Population Mitotic Cells (%): 39% and 44%
  Population Normal (%): 92% and 96%
  Population Pyknosed Nuclei (%): 47% and 38%
  Population Tubulin-Different-Phenotype (%): 77% and 76%
  Total Cell Count: 403 and 446

## CS(=O)(=O)c1ccc(C(=O)Nc2cccc(COc3ccc(Br)cc3CN[C@H]3CCC[C@@H]3O)c2)c(Cl)c1.O=CO
[1]
  Population Apoptotic (%): 63% and 58%
  Population Healthy Nuclei (%): 76% and 80%
  Population Mitotic Cells (%): 36% and 41%
  Population Normal (%): 91% and 92%
  Total Cell Count: 550 and 522
[2]
  Population Apoptotic (%): 66% and 59%
  Population Healthy Nuclei (%): 84% and 88%
  Population Mitotic Cells (%): 33% and 40%
  Population Normal (%): 91% and 90%
  Total Cell Count: 631 and 603
[3]
  Population Apoptotic (%): 55% and 58%
  Population Healthy Nuclei (%): 80% and 83%
  Population Mitotic Cells (%): 44% and 41%
  Population Normal (%): 90%
  Total Cell Count: 792 and 800
[4]
  Population Apoptotic (%): 60% and 67%
  Population Healthy Nuclei (%): 85% and 79%
  Population Mitotic Cells (%): 39% and 32%
  Population Normal (%): 91% and 87%
  Total Cell Count: 623 and 546
[5]
  Population Apoptotic (%): 20% and 29%
  Population Healthy Nuclei (%): 86% and 87%
  Population Mitotic Cells (%): 79% and 70%
  Population Normal (%): 91% and 92%
  Total Cell Count: 1777 and 1587
[6]
  Population Apoptotic (%): 60% and 78%
  Population Healthy Nuclei (%): 86% and 80%
  Population Mitotic Cells (%): 40% and 21%
  Population Normal (%): 89% and 90%
  Total Cell Count: 671 and 634

## Cn1ncc(NC(=O)c2nc(-c3c(F)cccc3F)sc2N)c1N1CC[C@@H](N)[C@H](F)CC1
[1]
  Population Apoptotic (%): 29% and 32%
  Population Healthy Nuclei (%): 85% and 86%
  Population Mitochondria Different-Phenotype (%): 10% and 6%
  Population Mitotic Cells (%): 70% and 67%
  Population Normal (%): 92% and 95%
  Population Pyknosed Nuclei (%): 10%
  Population Tubulin-Different-Phenotype (%): 42% and 32%
  Total Cell Count: 737 and 724
[2]
  Population Apoptotic (%): 34% and 47%
  Population Healthy Nuclei (%): 81% and 80%
  Population Mitotic Cells (%): 65% and 52%
  Population Normal (%): 95% and 97%
  Population Pyknosed Nuclei (%): 16%
  Population Tubulin-Different-Phenotype (%): 54% and 47%
  Total Cell Count: 730 and 672
[3]
  Population Apoptotic (%): 21% and 25%
  Population Healthy Nuclei (%): 87% and 86%
  Population Mitochondria Different-Phenotype (%): 4%
  Population Mitotic Cells (%): 78% and 74%
  Population Normal (%): 93% and 90%
  Population Pyknosed Nuclei (%): 8% and 9%
  Population Tubulin-Different-Phenotype (%): 25% and 21%
  Total Cell Count: 1100 and 1020
[4]
  Population Apoptotic (%): 47% and 52%
  Population Healthy Nuclei (%): 85% and 86%
  Population Mitochondria Different-Phenotype (%): 16%
  Population Mitotic Cells (%): 52% and 47%
  Population Normal (%): 97% and 95%
  Population Tubulin-Different-Phenotype (%): 44% and 41%
  Total Cell Count: 753 and 689
[5]
  Population Apoptotic (%): 15%
  Population Healthy Nuclei (%): 86% and 85%
  Population Mitotic Cells (%): 90% and 84%
  Population Normal (%): 89% and 85%
  Population Pyknosed Nuclei (%): 4% and 5%
  Population Tubulin-Different-Phenotype (%): 12% and 13%
  Total Cell Count: 2209 and 1829
[6]
  Population Apoptotic (%): 44% and 55%
  Population Healthy Nuclei (%): 89% and 87%
  Population Mitochondria Different-Phenotype (%): 10%
  Population Mitotic Cells (%): 55%
  Population Normal (%): 94% and 92%
  Population Pyknosed Nuclei (%): 4% and 6%
  Population Tubulin-Different-Phenotype (%): 29% and 23%
  Total Cell Count: 770 and 768

## CC(C)N(CCCCOCC(=O)NS(C)(=O)=O)c1cnc(-c2ccccc2)c(-c2ccccc2)n1 [SELEXIPAG]
[1]
  Population Apoptotic (%): 50% and 55%
  Population Fragmented Nuclei (%): 3% and 4%
  Population Healthy Nuclei (%): 81% and 80%
  Population Hoechst High Intensity Objects (%): 8% and 6%
  Population Membrane Permeable-Phenotype (%): 2%
  Population Mitochondria Different-Phenotype (%): 17% and 14%
  Population Mitotic Cells (%): 49% and 44%
  Population Normal (%): 91% and 93%
  Population Pyknosed Nuclei (%): 14% and 15%
  Population Tubulin-Different-Phenotype (%): 52% and 41%
  Total Cell Count: 669 and 660
[2]
  Population Apoptotic (%): 58% and 64%
  Population Fragmented Nuclei (%): 5% and 6%
  Population Healthy Nuclei (%): 80% and 81%
  Population Hoechst High Intensity Objects (%): 9% and 10%
  Population Membrane Permeable-Phenotype (%): 1% and 0%
  Population Mitochondria Different-Phenotype (%): 14% and 15%
  Population Mitotic Cells (%): 41% and 35%
  Population Normal (%): 90% and 89%
  Population Pyknosed Nuclei (%): 14% and 11%
  Population Tubulin-Different-Phenotype (%): 51% and 44%
  Total Cell Count: 616 and 713
[3]
  Population Apoptotic (%): 46% and 55%
  Population Fragmented Nuclei (%): 6% and 7%
  Population Healthy Nuclei (%): 83% and 81%
  Population Hoechst High Intensity Objects (%): 7% and 8%
  Population Membrane Permeable-Phenotype (%): 2% and 1%
  Population Mitochondria Different-Phenotype (%): 4% and 3%
  Population Mitotic Cells (%): 53% and 45%
  Population Normal (%): 92% and 91%
  Population Pyknosed Nuclei (%): 9% and 11%
  Population Tubulin-Different-Phenotype (%): 27% and 22%
  Total Cell Count: 1034 and 989
[4]
  Population Apoptotic (%): 50% and 54%
  Population Fragmented Nuclei (%): 13% and 7%
  Population Healthy Nuclei (%): 77% and 82%
  Population Hoechst High Intensity Objects (%): 10% and 9%
  Population Membrane Permeable-Phenotype (%): 2% and 1%
  Population Mitochondria Different-Phenotype (%): 2% and 5%
  Population Mitotic Cells (%): 50% and 45%
  Population Normal (%): 89% and 90%
  Population Pyknosed Nuclei (%): 8% and 9%
  Population Tubulin-Different-Phenotype (%): 13% and 24%
  Total Cell Count: 1214 and 906
[5]
  Population Apoptotic (%): 13% and 14%
  Population Fragmented Nuclei (%): 12% and 10%
  Population Healthy Nuclei (%): 83% and 86%
  Population Hoechst High Intensity Objects (%): 8%
  Population Membrane Permeable-Phenotype (%): 4% and 5%
  Population Mitochondria Different-Phenotype (%): 0%
  Population Mitotic Cells (%): 86% and 85%
  Population Normal (%): 91%
  Population Pyknosed Nuclei (%): 3%
  Population Tubulin-Different-Phenotype (%): 7%
  Total Cell Count: 2736 and 2374
[6]
  Population Apoptotic (%): 25% and 19%
  Population Fragmented Nuclei (%): 25% and 22%
  Population Healthy Nuclei (%): 71% and 75%
  Population Hoechst High Intensity Objects (%): 9%
  Population Membrane Permeable-Phenotype (%): 5% and 7%
  Population Mitochondria Different-Phenotype (%): 0%
  Population Mitotic Cells (%): 74% and 80%
  Population Normal (%): 90%
  Population Pyknosed Nuclei (%): 2%
  Population Tubulin-Different-Phenotype (%): 8% and 13%
  Total Cell Count: 3157 and 2195

— ChEMBL document CHEMBL5303300, “EUbOPEN Chemogenomics Library - Multiplex” (2023)
